# NPY-Y1 PAM-ag: potentiators or agonists of human neuropeptide Y receptor Y1; P25929; NPY-Y1 expressing cells, potentiator/agonist activation; activation, % at 3.6 µM; actives 0.37% (n = 220,000); in the data active means activation above about 33%, passing the limit was not always enough;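 further: cells stimulated with NPY at EC10 then isoproterenol at EC100; 0% = low agonist plus stimulus and 100% = saturating agonist plus stimulus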
# NPY Y2 blocker: blocks the human neuropeptide Y Y2 receptor; P49146; AID 793; actives 0.99% (n = 140,000); NPY-Y2 expressing cells, antagonist mode; inhibition, % at 2.7 µM; in the data active means inhibition above about 17%;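 further: 0% = vehicle with agonist challenge and 100% = reference antagonist with challenge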
# Target sequence (P49146 whole entry, looked up): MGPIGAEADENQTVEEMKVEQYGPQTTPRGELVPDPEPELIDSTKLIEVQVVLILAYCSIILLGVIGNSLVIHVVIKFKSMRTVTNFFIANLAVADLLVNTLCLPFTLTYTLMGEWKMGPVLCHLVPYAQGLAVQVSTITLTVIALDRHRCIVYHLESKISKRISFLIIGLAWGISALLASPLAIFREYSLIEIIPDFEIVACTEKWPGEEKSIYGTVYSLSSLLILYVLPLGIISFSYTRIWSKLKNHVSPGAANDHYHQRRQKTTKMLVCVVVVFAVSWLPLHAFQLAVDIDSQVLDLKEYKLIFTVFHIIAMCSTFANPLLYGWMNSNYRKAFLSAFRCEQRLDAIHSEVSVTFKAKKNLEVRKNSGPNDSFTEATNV
# NPY-Y1 antag: NPY-Y1 (human) receptor antagonism. actives 1% (n = 200,000). HEK293-CNG Y1 cells, membrane potential fluorescence; NPY at EC95, then isoproterenol. P25929. inhibition, % at 3.6 µM. AID 1040;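 active means inhibition above the campaign mean inhibition of all tested compounds plus 3 SD, cut at about 20% in these data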;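 further: 0% = DMSO wells given NPY plus isoproterenol and 100% = isoproterenol alone without NPY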
#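 Assay system: HEK293 Y1/CNG channel cell line; Doses: single compound dose of 3.6 µM, 0.4% DMSO; Timing: dye 3 h, compound 60 min room temperature, stimulation 45 min; Technique: Membrane-potential fluorescent dye readout; Measure: % inhibition of NPY effect.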
# NPY-Y2 PAM-ag: potentiates or activates human NPY-Y2 receptor | actives 0.45% (n = 220,000) | AID 1359 | activation, % at 3.6 µM | P49146 | cells expressing NPY-Y2, potentiator/agonist read-out; in the data active means activation above about 27%;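 further: cells stimulated with NPY near EC25 plus isoproterenol at EC100; 0% = vehicle plus submaximal agonist and 100% = vehicle plus saturating agonist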
# NPY-Y1 pot conf: human NPY-Y1 potentiation or agonism, confirmation. shares compounds with NPY-Y1 PAM-ag. cell-based NPY-Y1 potentiator/agonist assay. activation, % at 3.6 µM. actives 20% (n = 280). AID 1546; in the data active means activation above about 45%;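 further: cells challenged with NPY at its EC10 plus isoproterenol stimulus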
# NPY-Y2 counter: NPY-Y2 potentiation or agonism as NPY-Y1 counter-screen; activation, % at 3.6 µM; AID 1649; HEK293-CNG cells, membrane-potential fluorescence (FLIPR), 1536-well; shares compounds with NPY-Y1 PAM-ag; actives 20% (n = 280); in the data active means activation above about 33%
# NPY-Y1 ag: activates human NPY-Y1, counter-screen for NPY-Y1 potentiators. shares compounds with NPY-Y1 PAM-ag. activation, % at 3.6 µM. actives 50% (n = 280). AID 1697. HEK293 Y1-CNGC, membrane potential fluorescence, agonist mode;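 active means percent activation above the mean of DMSO-only control wells plus 3 SD of those wells, cut at about 18% in these data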;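 further: cells challenged with isoproterenol plus Ro 20-1724 with no NPY in test wells; Y1 agonism lowers isoproterenol-driven cAMP and reduces probe fluorescence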
# NPY-Y2 ag: counter-screen for NPY-Y1 potentiators or agonists: agonists of NPY-Y2. shares compounds with NPY-Y1 PAM-ag. HEK293 Y2-CNGC, membrane potential fluorescence, agonist mode. activation, % at 3.6 µM. actives 67% (n = 280). AID 1698;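 active means activation above the solvent-only control wells' mean plus 3 SD, cut at about 11% in these data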;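 further: 0% = DMSO with isoproterenol and 100% = 40 nM NPY maximal response; agonism lowers cAMP so well fluorescence drops in active wells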
# CNGC inh 2: CNG channel inhibition, counter-screen for NPY-Y1 potentiators; shares compounds with NPY-Y1 PAM-ag; HEK293-CNG parental, isoproterenol cAMP, membrane potential fluorescence; inhibition, % at 3.6 µM; actives 42% (n = 280);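 active means inhibition above the mean of stimulated solvent-only control wells plus 3 SD, cut at about 22% in these data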;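 further: 0% = isoproterenol-stimulated DMSO wells and 100% = unstimulated DMSO wells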
# The depositor's hits bear a star; / = no result given. Shown are actives, neighbours in structure and some others; about 1.8% of the full set was active somewhere.
SMILES,NPY-Y1 PAM-ag,NPY Y2 blocker,NPY-Y1 antag,NPY-Y2 PAM-ag,NPY-Y1 pot conf,NPY-Y2 counter,NPY-Y1 ag,NPY-Y2 ag,CNGC inh 2
Cn1cc([N+](=O)[O-])c(C(=O)Nc2ccc(C3CCCCC3)cc2)n1,37*,/,-10,22,36,19,19*,17*,15
CC(C)Cn1nnc2c(=O)oc3ccccc3c21,60*,0,1,14,38,24,25*,23*,22*
COC(=O)c1cc(C(=O)c2ccc(Cl)cc2)n2c(=O)/c(=C\N(C)C)sc12,35*,/,-9,16,14,12,19*,12*,11
CCc1ccc(NC(=O)C(C)OC(=O)c2ccc(NS(=O)(=O)c3ccc(C)c([N+](=O)[O-])c3)cc2)cc1 (stereo unspecified),42*,-3,-12,19,24,10,16,12*,23*
C=CCn1c(SCC(=O)Nc2sccc2C(N)=O)nc2ccccc2c1=O,-3,3,3,7,/,/,/,/,/
Cc1ccc(NC(=O)COC(=O)c2ccc([N+](=O)[O-])o2)cc1S(=O)(=O)N1CCCCC1,41*,/,9,5,-7,-2,-14,-4,5
O=C(Nc1ccccc1)C1CC=CCC1C(=O)OCC1CCCO1 (stereo unspecified),55*,0,-2,10,-3,-6,-1,-1,-1
COc1ccc(OC)c2sc(NC(=O)c3ccc(S(=O)(=O)N(C)C)cc3)nc12,34*,-4,-3,-3,20,5,12,18*,17
O=C(COC(=O)Cc1c(Cl)cccc1Cl)Nc1ccccc1-c1ccccc1,-31,7,7,-7,/,/,/,/,/
COc1ccc(NC(=O)Cn2cnc3sc(C)c(S(=O)(=O)N4CCOCC4)c3c2=O)c(OC)c1,6,/,-3,-22,/,/,/,/,/
NS(=O)(=O)c1cccc(NC(=O)Cc2ccc(Cl)c(Cl)c2)c1,24,/,-4,14,/,/,/,/,/
COC(=O)C1C(=O)CC(C)(O)C(C(=O)OC)C1/C=C/c1ccccc1 (stereo unspecified),2,2,-1,-14,/,/,/,/,/
CN(C)CCNC(=O)c1ccc(Sc2ccc(Br)cc2)c([N+](=O)[O-])c1,39*,/,-5,14,43,33*,26*,40*,30*
C/C(CC(=O)Nc1cccc2c1CCCC2)=N\NC=O,6,/,-1,-6,/,/,/,/,/
N#Cc1cccc(NC(=O)COC(=O)CCc2nc3ccccc3c(=O)[nH]2)c1,15,/,0,-4,/,/,/,/,/
CCOC(=O)CC1C(=O)NCCN1C(=O)c1cc2c(=O)n3cccc(C)c3nc2s1 (stereo unspecified),-16,0,1,-9,/,/,/,/,/
CCOC(=O)CNc1c(-c2ccccc2)nc2ccc(Cl)cn12,5,-1,1,-12,/,/,/,/,/
Cc1nnc(N(C)C(=O)c2ccncc2)s1,-13,/,-1,6,/,/,/,/,/
O=C(c1cc2c(s1)-c1ccccc1OC2)N1CCN(c2ccccc2)CC1,-26,11,11,-16,/,/,/,/,/
Cn1c(CSCc2ccc(Cl)cc2Cl)n[nH]c1=S,65*,/,0,-16,-3,2,0,7,-9
Cc1ccc(NCc2n[nH]c(=S)n2Cc2ccccc2)cc1Cl,45*,/,-4,21,12,8,16,7,10
Nc1nc(Cl)cc(N2CCC(c3cc(-c4ccc(Cl)cc4)n[nH]3)CC2)n1,55*,-2,-5,33,15,15,1,15*,6
Cc1oc2ccc(O)c(CN(C)C)c2c1C(=O)c1ccccc1,47*,/,2,14,14,21,16,11*,-10
CC(C)(C)OC(=O)NCCCCCNC(=O)c1[nH]cnc1C(=O)N[C@@H](Cc1ccccc1)C(=O)OCc1ccccc1,58*,/,-7,30,47*,22,32*,19*,28*
O=C1N=c2ccccc2=C1c1sc(=S)n(Cc2ccccc2Cl)c1O,72*,/,/,-6,37,38*,25*,30*,30*
SMILES,NPY-Y1 PAM-ag,NPY Y2 blocker,NPY-Y1 antag,NPY-Y2 PAM-ag,NPY-Y1 pot conf,NPY-Y2 counter,NPY-Y1 ag,NPY-Y2 ag,CNGC inh 2
Cc1ccc(S(=O)(=O)Nc2nc3ccccc3nc2Nc2cccc(S(=O)(=O)N3CCCC3)c2)cc1,45*,/,-14,18,74*,71*,67*,65*,44*
Cc1ccc(-c2nc(Nc3ccc(N4CCOCC4)cc3)c3ccccc3n2)cc1,53*,/,/,37,51*,42*,58*,45*,58*
Cc1ccc(CN2CCN(Cc3cccn3-c3ccccn3)CC2CCO)o1 (stereo unspecified),-23,/,9,-11,/,/,/,/,/
O=C(Nc1ccc(C(O)(C(F)(F)F)C(F)(F)F)cc1)c1ccc(Cl)c([N+](=O)[O-])c1,46*,-6,-14,26,50*,50*,41*,40*,51*
COc1ccc(C(CNC(=O)c2cccc(N(C)C)c2)N2CCCC2)cc1 (stereo unspecified),1,5,-3,5,/,/,/,/,/
COc1ccc(N(C)S(=O)(=O)c2cccc(C(=O)Nc3nnc(C4CC4)s3)c2)cc1,38*,/,-3,6,44,30,41*,20*,40*
COCCn1c(C(C)C)nc2ccccc21,18,/,/,4,/,/,/,/,/
Cc1[nH]n(-c2ccc([N+](=O)[O-])cc2)c(=O)c1C=NCCN1CCN(C(=O)c2cccc(F)c2)CC1,47*,2,-3,6,15,5,11,2,7
[O-]/C(=C(\C(=S)Nc1ccc(SC(F)F)cc1)[n+]1ccccc1)c1cc(Cl)ccc1Cl,47*,/,-12,26,62*,35*,38*,25*,49*
COCCn1c(N)c(N(Cc2ccccc2)C(=O)Cc2c(Cl)cccc2Cl)c(=O)[nH]c1=O,7,/,1,13,/,/,/,/,/
COc1ccccc1-c1nc(COc2ccc(Cl)cc2Cl)no1,5,/,/,4,/,/,/,/,/
O=C(CCCc1c[nH]c2ccccc12)Nc1ccc(S(=O)(=O)Nc2ncccn2)cc1,14,/,/,12,/,/,/,/,/
O=C(Nc1ccccc1N1CCCCC1)c1ccc(Cl)c([N+](=O)[O-])c1,51*,/,-10,9,45*,39*,29*,38*,34*
Cc1cc2c(C)nc(-c3ccccc3)nc2o1,-78,2,6,2,/,/,/,/,/

# Screening results from PubChem BioAssay.
